Columns and labels:
[1] = Cytotoxicity against human HepG2 cells measured after 72 hrs by MTT assay; format: cell-based
How it was run: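 Cells seeded at 5.10³ per well in complete medium at 37 °C, humidified 6% CO₂, and left 24 h. Compound was added in DMSO (final under 0.5% v/v) over a range of concentrations for 72 h at 37 °C, in triplicate. Wells were checked under the microscope for precipitate. MTT (0.5 mg/mL in FCS-free medium) was added for 2 h, then A570 read with a 630 nm reference. Viability was taken as % of control, CC50 from dose–response, mean of three independent experiments.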

[2] = Selectivity index, ratio of CC50 for human HepG2 cells to IC50 for chloroquine/purimethamine/proguanil-resistant Plasmodium falciparum K1; format: functional
How it was run: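 SI = CC50/IC50 (K1). […] MTT at 0.5 mg/mL was added for 2 h, and absorbance read at 570 nm against 630 nm reference. Viability was taken as % of control, and CC50 is the mean of three independent experiments.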

[3] = Solubility of compound in RPMI1640 culture medium containing 25mM HEPES, 25 mM NaHCO3 and 10% A+ human serum; format: physicochemical
Plasmodium falciparum = test: Antiplasmodial activity against chloroquine/purimethamine/proguanil-resistant Plasmodium falciparum K1 infected in human A+ erythrocytes assessed as reduction in parasitaemia measured after 72 hrs by SYBR Green I fluorescence-based assay; format: functional, organism-based; settings: K1, 72 h

Row | Compound | CC50 at 72 h [1] | Ratio CC50/IC50 [2] | solubility [3] | IC50 (Plasmodium falciparum)
1 | COc1cccc(Oc2nc(C(Cl)(Cl)Cl)nc3ccccc23)c1 | 0.5 µM | 0.3 | soluble | –
2 | Clc1ccc(Oc2nc(C(Cl)(Cl)Cl)nc3ccccc23)c(Cl)c1 | 22.1 µM | 18.4 | soluble | 1.2 µM
3 | CC(=O)c1ccccc1Oc1nc(C(Cl)(Cl)Cl)nc2ccccc12 | 40 µM | 26.7 | soluble | 1.5 µM
4 | Cc1cc(Oc2nc(C(Cl)(Cl)Cl)nc3ccccc23)ccc1Cl | 5.3 µM | 5.9 | soluble | 0.9 µM
5 | COc1ccc(COc2nc(C(Cl)(Cl)Cl)nc3ccccc23)cc1OC | 118 µM | 30.6 | soluble | 3.9 µM
6 | ClC(Cl)(Cl)c1nc(Oc2c(Br)cc(Br)c3cccnc23)c2ccccc2n1 | 4.9 µM | <0.5 | soluble | > 10 µM
7 | Cc1ccc(COc2nc(C(Cl)(Cl)Cl)nc3ccccc23)cc1 | 50.9 µM | 12.7 | soluble | 4 µM
8 | ClC(Cl)(Cl)c1nc(Oc2cccc(Br)c2)c2ccccc2n1 | 36.7 µM | 16 | soluble | 2.3 µM
9 | ClC(Cl)(Cl)c1nc(OCc2cccc(OCc3ccccc3)c2)c2ccccc2n1 | 62.5 µM | 16.4 | soluble | 3.8 µM
10 | ClC(Cl)(Cl)c1nc(Oc2ccccc2Br)c2ccccc2n1 | 26.2 µM | 13.8 | soluble | 1.9 µM
11 | Clc1ccc(COc2nc(C(Cl)(Cl)Cl)nc3ccccc23)cc1 | 33.4 µM | 13.4 | soluble | 2.5 µM
12 | Cc1occc(=O)c1Oc1nc(C(Cl)(Cl)Cl)nc2ccccc12 | 62.7 µM | <6.3 | soluble | > 10 µM
13 | CC(=O)c1ccccc1Oc1nc(C)nc2ccccc12 | – | – | soluble | > 15 µM
14 | N#Cc1ccc(Oc2nc(C(Cl)(Cl)Cl)nc3ccccc23)cc1 | > 8 µM | >5 | Insoluble | 1.6 µM
15 | FC(F)(F)c1ccc(COc2nc(C(Cl)(Cl)Cl)nc3ccccc23)cc1 | 27.8 µM | 9.9 | soluble | 2.8 µM
16 | O=[N+]([O-])c1ccc(COc2nc(C(Cl)(Cl)Cl)nc3ccccc23)cc1 | 34.9 µM | 19.4 | soluble | 1.8 µM
17 | COc1ccc(COc2nc(C(Cl)(Cl)Cl)nc3ccccc23)cc1 | 90.3 µM | <9 | soluble | > 10 µM
18 | O=c1cc(Oc2nc(C(Cl)(Cl)Cl)nc3ccccc23)c2ccccc2o1 | 59 µM | <5.9 | soluble | > 10 µM
19 | ClC(Cl)(Cl)c1nc(Oc2ccc3ccccc3n2)c2ccccc2n1 | 30.3 µM | <3 | soluble | > 10 µM

Row | Compound | CC50 at 72 h [1] | Ratio CC50/IC50 [2] | solubility [3] | IC50 (Plasmodium falciparum)
20 | CC(C)c1ccc(COc2nc(C(Cl)(Cl)Cl)nc3ccccc23)cc1 | 33.3 µM | <3.3 | soluble | > 10 µM
21 | O=Cc1ccccc1Oc1nc(C(Cl)(Cl)Cl)nc2ccccc12 | 75 µM | 7.5 | soluble | 10 µM
22 | CC(=O)c1cccc(Oc2nc(C(Cl)(Cl)Cl)nc3ccccc23)c1 | 1 µM | 0.6 | soluble | 1.7 µM
23 | O=[N+]([O-])c1cccc(COc2nc(C(Cl)(Cl)Cl)nc3ccccc23)c1 | 29.9 µM | 13.6 | soluble | 2.2 µM
24 | C#CC(Oc1nc(C(Cl)(Cl)Cl)nc2ccccc12)c1ccccc1 (configuration not stated) | 24.6 µM | 10.2 | soluble | 2.4 µM
25 | Fc1c(F)c(F)c(Oc2nc(C(Cl)(Cl)Cl)nc3ccccc23)c(F)c1F | 43.7 µM | 9.9 | soluble | 4.4 µM
26 | ClC(Cl)(Cl)c1nc(OCc2ccccc2)c2ccccc2n1 | 43.8 µM | 21.9 | soluble | 2 µM
27 | O=[N+]([O-])c1ccccc1COc1nc(C(Cl)(Cl)Cl)nc2ccccc12 | > 10 µM | >4.3 | Insoluble | 2.3 µM
28 | CC(=O)c1ccc(Oc2nc(C(Cl)(Cl)Cl)nc3ccccc23)cc1 | 49.5 µM | 21.5 | soluble | 2.3 µM
29 | O=[N+]([O-])c1ccc(/C=C/COc2nc(C(Cl)(Cl)Cl)nc3ccccc23)cc1 | 31.2 µM | 12 | soluble | 2.6 µM
30 | O=[N+]([O-])c1cc2c(cc1COc1nc(C(Cl)(Cl)Cl)nc3ccccc13)OCO2 | 28.7 µM | 9.3 | soluble | 3.1 µM
31 | ClC(Cl)(Cl)c1nc(Oc2ccc(Br)cc2)c2ccccc2n1 | 45 µM | 25 | soluble | 1.8 µM
32 | CC(Oc1nc(C(Cl)(Cl)Cl)nc2ccccc12)c1ccc(Cl)cc1 (configuration not stated) | 25.1 µM | 7.2 | soluble | 3.5 µM
33 | N#CC(Oc1nc(C(Cl)(Cl)Cl)nc2ccccc12)c1ccccc1 (configuration not stated) | 25.7 µM | 17.1 | soluble | 1.5 µM
34 | CC(Oc1nc(C(Cl)(Cl)Cl)nc2ccccc12)c1ccccc1 (configuration not stated) | 39.9 µM | 12.1 | soluble | 3.3 µM
35 | CC(Oc1nc(C(Cl)(Cl)Cl)nc2ccccc12)c1ccc(Cl)cc1Cl (configuration not stated) | 30.2 µM | 7.2 | soluble | 4.2 µM
36 | COc1cc(C=O)cc([N+](=O)[O-])c1Oc1nc(C(Cl)(Cl)Cl)nc2ccccc12 | 57 µM | <5.7 | soluble | > 10 µM
37 | C[C@H]1c2cccc(O)c2C(=O)C2=C(O)[C@]3(O)C(=O)C(C(N)=O)=C(O)[C@@H](N(C)C)[C@@H]3[C@@H](O)[C@@H]21.O [DOXYCYCLINE] | – | 3.3 | – | –
